In ChEMBL document CHEMBL2384939, “Synthesis of pyrazolo[1,5-a]pyrimidine linked aminobenzothiazole conjugates as potential anticancer agents” (Bioorg Med Chem Lett, 2013):
Active and inactive are the calls of the source. The rule behind the calls is not given here.

Columns and labels:
[1] = test system: A549; experiment: Induction of apoptosis in human A549 cells assessed as DNA fragmentation at 2 uM after 48 hrs by agarose gel electrophoresis; type: functional, cell-based
Method in brief: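 A549 cells (1×10^6) seeded in six-well plates for 24 h, then exposed to 2 µM compound or roscovitine for 48 h and pelleted. Lysate treated with SDS and RNase-A (2 h, 56 °C), then proteinase K (2 h, 37 °C). DNA precipitated with ammonium acetate/cold ethanol, dissolved in TE, and laddering resolved on 2% agarose gel against a 50 bp marker.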

[2] = test system: A549; experiment: Induction of apoptosis in human A549 cells assessed as nuclear fragmentation at 2 uM after 48 hrs by Hoechst staining assay; type: functional, cell-based
Method in brief: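 A549 cells (10,000 per 18-mm coverslip) grown 24 h, then given 2 µM compound for 48 h, with 0.001% DMSO vehicle and roscovitine controls. Hoechst 33258 (0.5 mg/mL) in 4% paraformaldehyde was added for 30 min. Randomly chosen fields were imaged by fluorescence microscopy and apoptotic cells scored manually by cytoplasmic condensation, apoptotic bodies and nuclear fragmentation.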

[3] = test system: A549; experiment: Induction of apoptosis in human A549 cells assessed as reduction of Cdk1 expression at 2 uM after 48 hrs by Western blot analysis; type: functional, cell-based
Method in brief: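 5×10^5 A549 cells grown 24 h, then treated with 2 µM compound for 48 h. Lysis in ice-cold RIPA with protease inhibitors, protein by Bradford, 50 µg per lane on 12% SDS-PAGE, PVDF transfer. Probed overnight at 4 °C with mouse monoclonal anti-Cdk1, β-actin as loading control, chemiluminescent detection.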

[4] = test system: A549; experiment: Cell cycle arrest at human A549 cells assessed as accumulation at G2/M phase at 1 uM after 48 hrs by propidium iodide-staining-based FACS flow cytometric analysis (reference value: 13.17%); type: functional
[5] = test system: A549; experiment: Cell cycle arrest at human A549 cells assessed as accumulation at G2/M phase at 2 uM after 48 hrs by propidium iodide-staining-based FACS flow cytometric analysis (reference value: 13.17%); type: functional
[6] = test system: A549; experiment: Cell cycle arrest at human A549 cells assessed as accumulation at S phase at 1 uM after 48 hrs by propidium iodide-staining-based FACS flow cytometric analysis (reference value: 4.48%); type: functional
[7] = test system: A549; experiment: Cell cycle arrest at human A549 cells assessed as accumulation at S phase at 2 uM after 48 hrs by propidium iodide-staining-based FACS flow cytometric analysis (reference value: 4.48%); type: functional
[8] = test system: A549; experiment: Cell cycle arrest at human A549 cells assessed as accumulation at G0/G1 phase at 1 uM after 48 hrs by propidium iodide-staining-based FACS flow cytometric analysis (reference value: 81.33%); type: functional
[9] = test system: A549; experiment: Cell cycle arrest at human A549 cells assessed as accumulation at sub G1 phase at 2 uM after 48 hrs by propidium iodide-staining-based FACS flow cytometric analysis (reference value: 1.02%); type: functional
[10] = test system: BT-549; experiment: Cytotoxicity against human BT549 cells after 48 hrs by MTT assay; type: functional; conditions: BT-549, 48 h
[11] = test system: Hs-578T; experiment: Cytotoxicity against human Hs578T cells after 48 hrs by MTT assay; type: functional
[12] = test system: MDA-MB-231; experiment: Cytotoxicity against human MDA-MB-231 cells after 48 hrs by MTT assay; type: functional; conditions: MDA-MB-231, 48 h
[13] = test system: DU-145; experiment: Cytotoxicity against human DU145 cells after 48 hrs by MTT assay; type: functional, cell-based; conditions: DU-145, 48 h
Method in brief: (§1)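 MTT assay: […] were plated in DMEM with 10% FBS and incubated for 24 h at 37 °C under CO2. Compounds diluted in culture medium were added alongside a vehicle control for 48 h. MTT (10 µl of a 5 mg/ml stock) was added for a further 4 h. The supernatant was then removed, the formazan dissolved in DMSO, and absorbance read at 540 nm. IC50 was derived.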

[14] = test system: TK-10; experiment: Cytotoxicity against human TK10 cells after 48 hrs by MTT assay; type: functional; conditions: TK-10, 48 h
[15] = test system: SN12C; experiment: Cytotoxicity against human SN12C cells after 48 hrs by MTT assay; type: functional
[16] = test system: RXF 393; experiment: Cytotoxicity against human RXF393 cells after 48 hrs by MTT assay; type: functional; conditions: RXF 393, 48 h
[17] = test system: SK-OV-3; experiment: Cytotoxicity against human SKOV3 cells after 48 hrs by MTT assay; type: functional; conditions: SK-OV-3, 48 h
[18] = test system: OVCAR-8; experiment: Cytotoxicity against human OVCAR8 cells after 48 hrs by MTT assay; type: functional; conditions: OVCAR-8, 48 h
[19] = test system: UACC-62; experiment: Cytotoxicity against human UACC62 cells after 48 hrs by MTT assay; type: functional; conditions: UACC-62, 48 h
[20] = test system: IGROV-1; experiment: Cytotoxicity against human IGROV1 cells after 48 hrs by MTT assay; type: functional; conditions: IGROV-1, 48 h
[21] = test system: SK-MEL-2; experiment: Cytotoxicity against human SK-MEL-2 cells after 48 hrs by MTT assay; type: functional; conditions: SK-MEL-2, 48 h
[22] = test system: A549; experiment: Cell cycle arrest at human A549 cells assessed as accumulation at sub G1 phase at 1 uM after 48 hrs by propidium iodide-staining-based FACS flow cytometric analysis (reference value: 1.02%); type: functional
[23] = test system: M14; experiment: Cytotoxicity against human M14 cells after 48 hrs by MTT assay; type: functional; conditions: M14, 48 h
[24] = test system: U-251; experiment: Cytotoxicity against human U251 cells after 48 hrs by MTT assay; type: functional; conditions: U-251, 48 h
[25] = test system: SNB-75; experiment: Cytotoxicity against human SNB75 cells after 48 hrs by MTT assay; type: functional; conditions: SNB-75, 48 h
[26] = test system: SF-539; experiment: Cytotoxicity against human SF539 cells after 48 hrs by MTT assay; type: functional; conditions: SF-539, 48 h
[27] = test system: SF-295; experiment: Cytotoxicity against human SF295 cells after 48 hrs by MTT assay; type: functional; conditions: SF-295, 48 h
[28] = test system: SF-268; experiment: Cytotoxicity against human SF268 cells after 48 hrs by MTT assay; type: functional; conditions: SF-268, 48 h
[29] = test system: HCT-116; experiment: Cytotoxicity against human HCT116 cells after 48 hrs by MTT assay; type: functional; conditions: HCT-116, 48 h
[30] = test system: NCI-H460; experiment: Cytotoxicity against human NCI-H460 cells after 48 hrs by MTT assay; type: functional; conditions: NCI-H460, 48 h
[31] = test system: NCI-H23; experiment: Cytotoxicity against human NCI-H23 cells after 48 hrs by MTT assay; type: functional; conditions: NCI-H23, 48 h
[32] = test system: HOP-92; experiment: Cytotoxicity against human HOP92 cells after 48 hrs by MTT assay; type: functional; conditions: HOP-92, 48 h
[33] = test system: HOP-62; experiment: Cytotoxicity against human HOP62 cells after 48 hrs by MTT assay; type: functional; conditions: HOP-62, 48 h
[34] = Cytotoxicity against human EKVX cells after 48 hrs by MTT assay; type: functional
[35] = test system: A549; experiment: Cytotoxicity against human A549 cells after 48 hrs by MTT assay; type: functional, cell-based; conditions: A549, 48 h; method in brief: as §1
[36] = test system: SR; experiment: Cytotoxicity against human SR cells after 48 hrs by MTT assay; type: functional
[37] = test system: K562; experiment: Cytotoxicity against human K562 cells after 48 hrs by MTT assay; type: functional; conditions: K562, 48 h
[38] = test system: CCRF-CEM; experiment: Cytotoxicity against human CCRF-CEM cells after 48 hrs by MTT assay; type: functional

Row | SMILES | Activity [1] | Activity [2] | Activity [3] | Activity [4] [%] | Activity [5] [%] | Activity [6] [%] | Activity [7] [%] | Activity [8] [%] | Activity [9] [%] | GI50 [10] [µM] | GI50 [11] [µM] | GI50 [12] [µM] | GI50 [13] [µM] | IC50 [13] [nM] | GI50 [14] [µM] | GI50 [15] [µM] | GI50 [16] [µM] | GI50 [17] [µM] | GI50 [18] [µM] | GI50 [19] [µM] | other results
1 | O=C(Nc1nc2ccccc2s1)c1cc(-c2ccc(F)cc2)n2nc(-c3ccccc3)cc2n1 | Active | Active | Active | 44.54 | 64.7 | 6.1 | 6.8 | 35.34 | 3.75 | 2 | 2.2 | 2.3 | 4.9 | 2080 | 2.4 | 6.4 | 2.5 | 2.3 | 2.1 | 3.7 | GI50 [20]: 4.3 µM; GI50 [21]: 3.1 µM; Activity [22]: 4.01%; GI50 [23]: 3100 nM; GI50 [24]: 2 µM; GI50 [25]: 1700 nM; GI50 [26]: 2600 nM; GI50 [27]: 4.1 µM; GI50 [28]: 3.8 µM; GI50 [29]: 2.7 µM; GI50 [30]: 2.1 µM; GI50 [31]: 2.8 µM; GI50 [32]: 1600 nM; GI50 [33]: 2.2 µM; GI50 [34]: 6.6 µM; GI50 [35]: 2700 nM; IC50 [35]: 1940 nM; GI50 [36]: 3.9 µM; GI50 [37]: 4.2 µM; GI50 [38]: 1.8 µM
2 | COc1cc(-c2cc(C(=O)Nc3nc4ccccc4s3)nc3cc(-c4ccccc4)nn23)cc(OC)c1OC | Active | Active | Active | 40.05 | 52.45 | 5.9 | 6.32 | 42.29 | 9.05 | 6.3 | 4.7 | 5.6 | 65 | 3160 | 11.9 | 85 | 6.2 | 12.5 | 5.3 | 14.4 | GI50 [20]: 56 µM; GI50 [21]: 11.2 µM; Activity [22]: 11.77%; GI50 [23]: 2300 nM; GI50 [24]: 5.1 µM; GI50 [25]: 2700 nM; GI50 [26]: 1300 nM; GI50 [27]: 10.6 µM; GI50 [28]: 4.5 µM; GI50 [29]: 4.5 µM; GI50 [30]: 29 µM; GI50 [31]: 11.5 µM; GI50 [32]: 700 nM; GI50 [33]: 9.8 µM; GI50 [34]: 42 µM; IC50 [35]: 2010 nM; GI50 [36]: 19.7 µM; GI50 [37]: 25 µM; GI50 [38]: 54 µM
